Our source for the folding enthalpy and Tm values is the array DNA melting data of Ke et al. (doi:10.1101/2024.01.08.574731).

Series [1] in a line: folding enthalpy; higher = less favourable; fluorescence melt of hairpins on a sequencing array, two-state fit. Conditions: sodium 0.088 M. The essentials:
(§1)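 Folding enthalpy and melting temperature come from bootstrapped two-state fits to Cy3 fluorescence of library hairpins carrying annealed Cy3 and quencher oligos on a sequenced MiSeq flow cell. Imaging was done in 50 mM Na-HEPES pH 8.0, 25 mM NaCl, stepping by 2.5 °C up to 60 °C, and signals were normalised to pre-quench Cy3 and to control constructs. Results of four replicates were combined by inverse variance, and fitted temperatures were raised by 9.35 °C to match UV melts.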

Series [2] in a line: melting temperature; fluorescence melt of hairpins on a sequencing array, two-state fit, raised by 9.35 °C to match UV melts. Conditions: sodium 0.088 M. The essentials: as §1

On to GACCCTACGAAAGTAGTC (((..(((....)))))), for which the folding enthalpy in series [1] was -11.3 kcal/mol. In addition, the Tm in series [2] amounted to 28 °C.
For the sequence GCAGCGCGAAAGCAGTGC (((..((....))..))), in series [1], the folding enthalpy is -18.1 kcal/mol. Further, the Tm in series [2] worked out at 52.8 °C.
The matching figures for GCAGGGCGAAAGCCCCGC ((.((((....)))).)): -14.5 kcal/mol and 62.8 °C.
The matching figures for GTCGGTCGAAAGACGGAC (((.(((....))).))): -34.8 kcal/mol and 59.1 °C.
The matching figures for GATCAGTCACCTGATC ((((((....)))))): -36.4 kcal/mol and 49.6 °C.
As to GGTTACGAAAGTAAGACC ((((((....)))..))), the folding enthalpy in series [1] is -15 kcal/mol. Moreover, the Tm in series [2] was 34.5 °C.
On to GGGTCAGGAAACTGGCCC (((.(((....))).))), for which the folding enthalpy in series [1] was -41.8 kcal/mol. For the same sequence, the Tm in series [2] worked out at 60.4 °C.
The corresponding values for GGAAGCGAAAGCTAGTCC ((((((....)))..))) are -9.98 kcal/mol and 25.8 °C.
GATCTACGTATAGATC ((((((....)))))): the folding enthalpy in series [1] was -33.8 kcal/mol. The Tm in series [2] was 41.2 °C.
As to GATCGAATAATCGATC ((((((....)))))), the folding enthalpy in series [1] was -30.8 kcal/mol. For the same sequence, in series [2], the Tm came to 47.6 °C.
The corresponding values for GCATACGAAAGTAAATGC ((((((....)))..))) are -30 kcal/mol and 42.6 °C.
The corresponding values for GGGGCCACGAAAGTGCCC (((..(((....)))))) are -26.2 kcal/mol and 60 °C.
In the case of CGACTCGGAAACGACTCG (((.(((....))).))), the folding enthalpy in series [1] is -30.6 kcal/mol. Moreover, in series [2], the Tm is 34.2 °C.
The matching figures for GCGACGCGAAAGCCTTGC ((.(.((....)).).)): -12 kcal/mol and 35.9 °C.
In the case of GTCACTCGAAAGAGGAC (((.(((....)))))), in series [1], the folding enthalpy is -23.9 kcal/mol. The Tm in series [2] is 45.8 °C.
On to GAACCCCGAAAGGGATTC (((.(((....))).))), for which, in series [1], the folding enthalpy was -28.5 kcal/mol. Also, the Tm in series [2] worked out at 46 °C.
As to GATCTTTATAAGATC ((((((...)))))), the folding enthalpy in series [1] is -33.3 kcal/mol. Moreover, the Tm in series [2] amounted to 44 °C.
With GGGCGCCGAAAGGCCCCC (((.(((....))).))), the folding enthalpy in series [1] is -14 kcal/mol. Also, the Tm in series [2] amounted to 65.5 °C.
The corresponding values for GCTCTCGAAAGAGGCAGC ((((((....)))..))) are -15.5 kcal/mol and 42.3 °C.
The matching figures for GATCTCCGTGAGATC ((((((...)))))): -36.2 kcal/mol and 56.3 °C.
Consider GTCCGACGAAAGTCAGAC (((.(((....))).))), for which, in series [1], the folding enthalpy was -23.5 kcal/mol. Also, in series [2], the Tm is 50 °C.
The matching figures for GCCCTCGAAAGAGTAGGC ((((((....)))..))): -29.5 kcal/mol and 49 °C.
For GGTGGGGGAAACCTCACC ((((.((....)).)))), in series [1], the folding enthalpy is -39.5 kcal/mol. Also, in series [2], the Tm worked out at 53.5 °C.
The corresponding values for GTACCGCGAAAGCGATAC (((.(((....))).))) are -23.6 kcal/mol and 48.5 °C.
Take GGTTACGAAAGTACAACC ((((((....)))..))): the folding enthalpy in series [1] is -19.1 kcal/mol. Moreover, the Tm in series [2] turned out to be 36.1 °C.
The corresponding values for GTGGGCGGAAACACCCAC (((((.(....).))))) are -43.3 kcal/mol and 53.1 °C.
Turning to GATCTAACATTAGATC ((((((....)))))), the folding enthalpy in series [1] was -22.6 kcal/mol. Besides, in series [2], the Tm amounted to 39.6 °C.
Take GGAGACGGAAACGTCTTC (.(((((....))))).): in series [1], the folding enthalpy was -17.4 kcal/mol. For the same sequence, the Tm in series [2] was found to be 50.7 °C.
Regarding GAGATGACGAAAGTCCTC (((..(((....)))))), in series [1], the folding enthalpy is -11.7 kcal/mol. For the same sequence, the Tm in series [2] was 30 °C.
In the case of GTATTGAAAAATAC (((((....))))), the folding enthalpy in series [1] is -15.3 kcal/mol. Besides, the Tm in series [2] stood at 33.1 °C.
